# PP5 inh – PP5 phosphatase inhibitors, primary screen, biochemical, fluorescence. Serine/threonine-protein phosphatase 5 (Homo sapiens), P53041. purified PP5c, OMFP substrate fluorescence. inhibition, % at 6.7 µM. 320,000 tested, 0.18% active;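 active = inhibition above the campaign's mean inhibition across all tested compounds plus 3 SD, cut at about 9.5% in these data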;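 also: 0% = DMSO only and 100% = 100 µM cantharidin control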
# Apaf-1 inh – inhibitors of human Apaf-1 apoptosome, primary screen, biochemical, DEVD-Rh110 fluorescence, uHTS; Apoptotic protease-activating factor 1 (Homo sapiens), O14727; 330,000 tested, 0.71% active; reconstituted apoptosome caspase-3 activity; inhibition, % at 20 µM; active = inhibition of at least 40% at 20 µM;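 also: plate controls were DMSO wells for no effect and DEVD-CHO caspase inhibitor wells for full effect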
#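 Assay system – apoptosome proteins · Medium – Hepes buffer, pH 7.5 · Also added – cytochrome c with DEVD-Rh110 · Timing – 30 min compound preincubation, 50 min activation, room temperature · Detection – Rh110 fluorescence, excitation 480 nm, emission 540 nm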
# PAD4 inh – human PAD4 inhibitors, primary screen, biochemical, fluorescence polarization, 1536-well format; recombinant PAD4, RCA probe fluorescence polarization; inhibition, % at 6.36 µM; 330,000 tested, 0.41% active; AID 485272, 2010;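 active = percent inhibition above a cutoff equal to the mean of all tested compounds plus 3 SD, cut at about 15% in these data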;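 also: 0% = PAD4 with RCA probe and DMSO and 100% = probe without PAD4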
# UCH37 inh – inhibitors of human UCH37 deubiquitinase, primary screen, biochemical, Ub-AMC cleavage, fluorescence | Ubiquitin carboxyl-terminal hydrolase isozyme L5 (Homo sapiens), Q9Y5K5 | purified proteasome/UCH37 | inhibition, % (no concentration beside the values) | 330,000 tested, 0.33% active | AID 588478, 2011;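 active = mean inhibition over replicate wells above about 20%, limit read from the data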;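 also: 0% = compound-free wells with enzyme and 100% = wells lacking proteasome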
#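 Reagent: Ub-AMC substrate; assay system: Proteasome-associated human UCH37 deubiquitinase; controls: no-proteasome and no-compound wells; read-out: % inhibition of Ub-AMC cleavage fluorescence; timing: 30 min preincubation with enzyme, 25 min cleavage at room temperature; signal: AMC fluorescence from Ub-AMC cleavage, excitation 355 nm, emission 460 nm; buffer or medium: Tris-HCl pH 7.4 plus ovalbumin, ATP-MgCl2, DTT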
# CTSL1 counter – Fasciola hepatica cathepsin L1 inhibitors, primary screen, counter-screen for PFM18AAP inhibitor project, biochemical, QFRET, fluorogenic peptide substrate; 300,000 tested, 0.49% active; inhibition, % at 5.96 µM; recombinant F. hepatica cathepsin L1, Z-Leu-Arg-MCA fluorescence;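 active = inhibition above the mean of all tested compounds plus 3 SD, set per screening campaign, cut at about 17% in these data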;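 also: 0% = plate median of test compound wells and 100% = 1 µM Z-Phe-Ala-diazomethylketone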
# GSTO1 inh – inhibitors of recombinant GSTO1, primary screen, counter-screen for RBBP9 inhibitor project, biochemical, fluorescence polarization; Glutathione S-transferase omega-1 (Homo sapiens), P78417; activity-based probe fluorescence polarization; inhibition, % at 5.96 µM; 300,000 tested, 1.1% active; AID 1974, 2009;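 active = inhibition above the campaign mean inhibition plus 3 SD, cut at about 35% in these data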;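 also: 0% = GSTO1-1 with DMSO and 100% = wells lacking GSTO1-1 enzyme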
# Apaf-1 inh conf2 – Apaf-1 inhibitors, single-dose retest, confirmation, biochemical, fluorescence, DEVD-Rh110, 20 µM; inhibition, % at 20 µM; 1,800 tested, 25% active; AID 504614, 2011; shares compounds with Apaf-1 inh; reconstituted apoptosome, caspase-3 DEVD-Rh110 fluorescence;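 active = mean inhibition of at least 40% at 20 µM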;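 also: plate controls were DMSO wells for no effect and DEVD-CHO caspase inhibitor control wells for full effect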
# Rh110 interf inh – Rh110 fluorescence interference by putative Apaf-1 inhibitors, confirmation, artefact control for Apaf-1 inhibitor project, biochemical, 20 µM | shares compounds with Apaf-1 inh | quenched caspase reaction | activation (fluorescence interference), % at 20 µM | 1,800 tested, under 10 active | AID 504615, 2011;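 active = signal rise of 40% or more at 20 µM, treated as a fluorescence artifact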
# Apaf1 inh interf – fluorescence interference of Apaf-1 inhibitor hits, dose response, artefact control for Apaf-1 inhibitor project; IC50, µM; fluorescence interference counterscreen, Apaf-1 assay format; 460 tested, under 10 active; shares compounds with Apaf-1 inh; AID 588538, 2011; call rule not given here
# * hit, by the source's call; / = no result shown. Only some compounds are listed: those with a hit (about 2% of all), similar ones and a draw of the others.
SMILES,PP5 inh,Apaf-1 inh,PAD4 inh,UCH37 inh,CTSL1 counter,GSTO1 inh,Apaf-1 inh conf2,Rh110 interf inh,others
COc1ccc(OC)c(C=NN=C(N)c2nonc2N)c1,/,/,/,9,/,/,/,/,
COc1ccc(C=NNC(=O)c2ccc3nc[nH]c3c2)cc1,/,/,/,3,/,/,/,/,
O=C(CC1S/C(=N/N=Cc2ccco2)NC1=O)Nc1cccc(Cl)c1Cl (configuration not stated),/,/,/,4,/,/,/,/,
Cc1c(S(=O)(=O)c2ccccn2)c(N)n(Cc2ccccc2)c1C,4,18,-11,/,-1,-1,/,/,
COc1ccc(C=NNC(=O)NC23CC4CC(CC(C4)C2)C3)c(OC)c1,/,/,/,1,/,/,/,/,
COc1cc(O)c(NC(C)=O)c2nonc12,2,87*,9,7,-3,7,23,8,
Cc1ccc(OCC(=O)N/N=C\c2c(C)n(C)c3ccccc23)c([N+](=O)[O-])c1,8,42*,-4,/,3,-5,12,6,
CCOC(=O)N1CCC(NC(=O)CN2C(=O)CSc3ncccc32)CC1,-1,63*,-4,0,2,9,8,1,
COc1cc(C=NNC(=O)COc2c(C)cc([N+](=O)[O-])cc2C)ccc1OC(=O)c1ccccc1Br,/,/,/,3,/,/,/,/,
CCN1CCN(Cc2ccc(NC(=O)c3cc(NC(=O)c4cc(-c5ccc(OC)cc5)n[nH]4)cc(OC)c3)cc2C(F)(F)F)CC1,4,56*,-5,2,0,-36,18,5,
COc1cccc(CN(C)C(=O)c2cc(S(=O)(=O)N3CCCCCC3)ccc2OC)c1,0,51*,-4,0,/,/,38,4,
CC(=NNc1ccc(C(=O)O)cc1)c1ccc(Br)cc1,/,/,/,16,/,/,/,/,
CCN1CCCC1CNC(=O)c1cc2c(-c3ccc(Cl)cc3)nn(C)c2s1 (configuration not stated),4,49*,-2,-229,3,-6,11,13,
Cc1[nH]n(-c2ccccc2)c(=O)c1/C=N/NC(=O)c1cccc([N+](=O)[O-])c1,2,56*,1,/,-2,2,53*,1,Apaf1 inh interf=>100
CC(C)C[C@@H]1CN=C(N)N1C[C@@H]1CCCN1C[C@H](C)N1C[C@@H](Cc2ccccc2)N(CCc2ccc(Cl)c(Cl)c2)C1=N,/,63*,4,-2,/,/,7,3,
CCCCCCCCCCOC(=O)Cn1c(COc2ccccc2)[n+](C)c2ccccc21,5,73*,3,/,3,-2,72*,25,Apaf1 inh interf=>100
Cc1cccc(NC(=O)NCc2ccc3c(c2)cc(C)n3C)c1,1,54*,-6,2,-3,1,-2,-2,
Cc1cccc(NC(=S)NN=Cc2ccc3c(c2)OCO3)c1,/,/,/,3,/,/,/,/,
O=Cc1ccc(O)cc1O,3,-5,-3,6,0,7,/,/,
COn1c2c(c3c4nonc4ccc31)CCCC2,1,47*,-6,-18,-4,9,52*,10,
CCOC(=O)c1cc(-c2ccc(/C=N\n3cnnc3)o2)ccc1Cl,1,2,2,/,1,-1,/,/,
Cc1ccc(N=Nc2c(N)[nH]n3c(=O)cc(-c4ccccc4)nc23)cc1,2,55*,-10,9,-5,8,64*,4,Apaf1 inh interf=>100
COc1ccc(CCN=Cc2c(C)[nH]n(-c3ccc([N+](=O)[O-])cc3)c2=O)cc1OC,0,-3,2,5,0,3,/,/,
c1ccc(-c2sc3ccccc3c2-c2ccc(OCCN3CCCCC3)cc2)cc1,/,52*,3,3,/,/,6,9,
COc1ccc(C(CCN2CCCC2)c2c(OC)cc(OC)c3c(-c4ccccc4)cc(=O)oc23)cc1 (configuration not stated),3,26,-1,-5,3,7,/,/,
SMILES,PP5 inh,Apaf-1 inh,PAD4 inh,UCH37 inh,CTSL1 counter,GSTO1 inh,Apaf-1 inh conf2,Rh110 interf inh,others
C#CCOCCOCCOCCNc1nc(N2CCN(C(=O)[C@H](CCCCN)n3cc([C@@H](N)CC(N)=O)nn3)CC2)nc(N2CCN(C(=O)[C@H](CCCCN)n3cc([C@@H](N)CC(N)=O)nn3)CC2)n1,/,55*,-4,2,/,/,5,3,
O=C1CCCC2=C1Sc1ccc(Cl)cc1N2,1,-4,-1,2,7,6,/,/,
CCOC(=O)c1c(C)c2c(=O)[nH]cnc2n1-c1ccccc1,1,58*,-4,1,4,8,12,-5,
C#CCOCCOCCOCCNc1nc(N2CCN(C(=O)CCCCCCCCCCNC(=O)Cn3cc(CCCCCN)nn3)CC2)nc(N2CCN(C(=O)CCCCCCCCCCNC(=O)[C@H]([C@@H](C)CC)n3cc(CCCCN=C(N)N)nn3)CC2)n1,3,85*,-1,14,5,-5,69*,3,Apaf1 inh interf=>100
Oc1ccc(Br)cc1C=NNc1ncc(-c2ccccc2)cn1,/,/,/,4,/,/,/,/,
Cc1cccc(CC(=O)NCCn2c(C)cc3ccccc32)c1,2,41*,4,2,-3,4,15,12,
CCN(CC)C(=O)C(C)N(C#N)c1nc(C)cc(C)n1 (configuration not stated),-3,-9,4,3,0,5,/,/,
N=c1n(CC(=O)c2ccc(Br)s2)c2ccccc2n1Cc1ccccc1,-1,42*,-4,5,-8,-2,23,7,
Nc1ncc(Br)cc1N=Cc1ccccc1,4,62*,1,5,-1,7,8,-2,
Cc1ccccc1-c1nnnn1C1CCS(=O)(=O)C1 (configuration not stated),3,-1,-3,3,-1,2,/,/,
CCCCOc1cc(NCc2ccccc2)c2ncn(C(C)C)c2c1,/,61*,-11,2,/,/,47*,14,Apaf1 inh interf=>100
Fc1ccc(CSc2ncnc3scc(-c4ccccc4)c23)cc1,1,10,-1,1,5,1,/,/,
Cc1nc(C(N)=NOC(=O)c2c(-c3ccccc3Cl)noc2C)cs1,/,/,/,4,/,/,/,/,
COc1cccc(C=NNC(=O)Cn2cnc3c2c(=O)n(C)c(=O)n3C)c1,/,/,/,5,/,/,/,/,
C#CCOCCOCCOCCNc1nc(N2CCN(C(=O)CCCCCCCCCCNC(=O)Cn3cc(C[C@@H](C)O)nn3)CC2)nc(N2CCN(C(=O)CCCCCCCCCCNC(=O)[C@H](CCCCN)n3cc(CCCC(=O)O)nn3)CC2)n1,2,28,-5,4,-2,-7,/,/,
C=CCn1c(COc2cccc(C)c2)nnc1SC(C)C(=O)NC1CC1 (configuration not stated),1,41*,-3,-1,/,/,47*,6,Apaf1 inh interf=>100
